Consider one compound from ChEMBL document CHEMBL2331279, “Rational design and synthesis of 4-substituted 2-pyridin-2-ylamides with inhibitory effects on SH2 domain-containing inositol 5'-phosphatase 2 (SHIP2)” (Eur J Med Chem, 2013).

The assay deals with T1, Phosphatidylinositol 3,4,5-trisphosphate 5-phosphatase 2 (Mus musculus) (UniProt Q6P549).
T1 sequence (whole entry): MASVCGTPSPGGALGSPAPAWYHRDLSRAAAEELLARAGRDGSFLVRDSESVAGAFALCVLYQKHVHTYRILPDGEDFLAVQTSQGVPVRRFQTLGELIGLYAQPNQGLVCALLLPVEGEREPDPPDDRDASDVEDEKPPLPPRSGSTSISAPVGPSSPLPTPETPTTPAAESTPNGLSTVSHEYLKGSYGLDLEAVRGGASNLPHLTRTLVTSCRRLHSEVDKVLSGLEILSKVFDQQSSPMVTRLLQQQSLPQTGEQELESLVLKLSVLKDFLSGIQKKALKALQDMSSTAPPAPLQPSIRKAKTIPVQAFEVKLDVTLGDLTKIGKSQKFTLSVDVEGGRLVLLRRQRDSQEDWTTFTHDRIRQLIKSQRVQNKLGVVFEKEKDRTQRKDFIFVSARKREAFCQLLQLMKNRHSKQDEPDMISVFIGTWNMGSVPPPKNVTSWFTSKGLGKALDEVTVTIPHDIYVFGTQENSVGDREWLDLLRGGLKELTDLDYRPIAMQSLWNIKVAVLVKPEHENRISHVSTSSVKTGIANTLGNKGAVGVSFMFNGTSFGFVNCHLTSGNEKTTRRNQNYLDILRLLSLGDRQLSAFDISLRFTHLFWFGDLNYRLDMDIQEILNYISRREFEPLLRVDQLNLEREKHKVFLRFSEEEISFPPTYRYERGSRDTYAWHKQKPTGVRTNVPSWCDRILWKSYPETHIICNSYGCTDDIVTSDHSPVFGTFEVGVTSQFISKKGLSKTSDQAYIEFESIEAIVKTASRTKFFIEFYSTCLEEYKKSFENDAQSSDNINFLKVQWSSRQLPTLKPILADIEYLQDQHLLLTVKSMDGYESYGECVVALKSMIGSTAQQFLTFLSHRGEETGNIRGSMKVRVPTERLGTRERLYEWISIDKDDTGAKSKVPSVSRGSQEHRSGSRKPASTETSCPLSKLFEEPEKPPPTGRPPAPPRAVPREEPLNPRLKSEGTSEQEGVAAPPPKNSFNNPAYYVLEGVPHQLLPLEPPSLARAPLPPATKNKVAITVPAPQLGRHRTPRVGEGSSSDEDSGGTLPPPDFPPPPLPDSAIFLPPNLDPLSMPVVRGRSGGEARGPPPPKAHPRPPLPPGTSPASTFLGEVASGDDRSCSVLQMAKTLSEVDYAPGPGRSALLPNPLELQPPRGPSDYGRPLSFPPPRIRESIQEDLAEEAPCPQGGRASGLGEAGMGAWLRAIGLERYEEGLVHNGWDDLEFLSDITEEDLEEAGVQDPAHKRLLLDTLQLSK
In words: Inhibition of SHIP2 in mouse 3T3L1 cells assessed as reduction of TNF-alpha induced decrease in insulin-stimulated Akt phosphorylation at Thr308 at 10 uM treated for 15 mins after TNF alpha challenge for 16 hrs and prior to insulin stimulation measured after 2 hrs by Western blot analysis. Particulars: 3T3-L1. The format is cell-based. The procedure, abridged: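 3T3-L1 fibroblasts differentiated into adipocytes, then serum-starved 16 h with TNFα 20 ng/mL. Treated with compound 10 µM or 0.1% DMSO for 15 min, then stimulated with 17 nM insulin at 37 °C for 2 h. Cells lysed on ice at pH 7.5 and Thr308 phospho-Akt measured by western blot. Results given as fold change versus TNFα+insulin control. Mean ± SE.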
A general note: In western blotting, separated proteins are transferred to a membrane and probed.

Activity calls are given as the source filed them. The rule behind the calls is not given here.

For the compound `O=C(Cc1c(F)cccc1F)Nc1cc(OCc2ccc(Cl)cc2)ccn1`, the inhibition result is “Active”.
